# V1R ag counter: activates human V1a receptor in oxytocin agonist counter-screen; AID 2797; 320,000 tested, 0.25% active; P37288; activation, % at 3 µM; CHO-V1R cells, Fluo-8 calcium fluorescence, agonist mode; 0% DMSO, 100% 3 nM vasopressin;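 active means activation above the mean activation of all tested compounds plus 3 SD, per screening run, cut at about 20% in these data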;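 further: signal is peak over basal fluorescence ratio across a 100 second FLIPR read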
# Target sequence (P37288 whole entry, looked up): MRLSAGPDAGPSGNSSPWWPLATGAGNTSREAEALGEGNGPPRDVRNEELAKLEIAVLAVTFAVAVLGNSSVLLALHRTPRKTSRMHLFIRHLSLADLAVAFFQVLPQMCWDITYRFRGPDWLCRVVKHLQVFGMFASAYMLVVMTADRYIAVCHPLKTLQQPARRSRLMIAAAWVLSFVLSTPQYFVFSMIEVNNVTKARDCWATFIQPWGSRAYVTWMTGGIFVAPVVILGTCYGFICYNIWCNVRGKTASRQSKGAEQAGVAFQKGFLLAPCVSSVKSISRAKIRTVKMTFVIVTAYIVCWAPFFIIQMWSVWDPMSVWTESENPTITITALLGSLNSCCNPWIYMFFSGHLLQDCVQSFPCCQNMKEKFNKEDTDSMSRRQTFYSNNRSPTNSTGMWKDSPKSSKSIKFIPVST
# OXTR ag: agonists of human oxytocin receptor | P30559 | CHO-OTR cells, Fluo-8 calcium fluorescence; normalized: DMSO 0%, oxytocin 100% | activation, % at 3 µM | 320,000 tested, 0.32% active | AID 2435;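 active means activation above the mean of all tested compounds plus 3 SD, cutoff set per screening run, cut at about 20% in these data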;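 further: peak over basal fluorescence ratio from a 100 s FLIPR kinetic read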
# CHO parental Ca: signal in parental CHO cells, OX1R antagonist counter-screen. parental CHO-K1, ATP-induced calcium, Fluo-8 fluorescence. inhibition, % at 5.6 µM. 330,000 tested, 0.63% active;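 active means inhibition above that plate's mean sample inhibition plus 3 SD, cut at about 26% in these data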;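 further: 0% = ATP-challenged DMSO wells and 100% = DMSO wells without ATP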
#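 Measured by: calcium-sensitive Fluo-8 fluorescence / Test system: CHO parental line / Controls: ATP-challenged DMSO wells low, unchallenged DMSO wells high / Measure: % inhibition / Compound: single nominal dose of 5.6 µM per compound / Replicates: single well per compound, no replicates / Reagent: ATP as calcium-mobilizing challenge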
# OX1R antag-1: OX1R (human) antagonism. OX1R-expressing cells, FRET antagonist read-out. O43613. 330,000 tested, 1.8% active. inhibition, % at 6.6 µM; in the data active means inhibition mostly above about 38%, no sharp cut-off; inactive means mostly below about 40%;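 further: 0% = agonist challenge alone and 100% = reference antagonist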
# OXTR potentiate: human OXTR potentiation | P30559 | CHO-OTR cells, Fluo-8 calcium fluorescence, potentiator mode; 0% = oxytocin EC15, 100% = EC100 | activation, % at 3 µM | 320,000 tested, 0.061% active | AID 2445;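 active means activation above that plate's cutoff, the mean activation of tested compounds plus 3 SD, cut at about 6.6% in these data, passing the limit was not always enough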;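 further: 100% uses oxytocin at 75 nM as the full agonist control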
#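 test system = CHO-OTR cells, human receptor | compound = single-point 3.0 µM | schedule = 6 min compound pre-incubation at room temperature, 100 s kinetic read | signal = Fluo-8 no-wash calcium dye fluorescence, excitation 470-495 nm, emission 515-575 nm | repeats = single well per compound, singlicate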
# OX1R antag-2: human HCRTR1 antagonism; O43613; CHO/OX1R cells, Fluo-8 calcium fluorescence, orexin A; inhibition, % at 5 µM; 330,000 tested, 0.43% active;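 active means inhibition above its plate's threshold, mean inhibition of all tested compounds on the plate plus 3 SD, cut at about 37% in these data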;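 further: 0% = orexin A challenge wells and 100% = SB-334867-A antagonist wells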
# OX1R HTRF confirm: OX1R (human) antagonism, HTRF confirmed; shares compounds with OX1R antag-1; AID 492964; OX1R-expressing cells, HTRF antagonist assay; 1,800 tested, 49% active; inhibition, % at 6.6 µM; in the data active means inhibition above about 55%;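 further: CHO cells expressing OX1R stimulated with orexin A at about EC80; 0% = agonist challenge alone and 100% = reference antagonist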
# CHO-K1 HTRF cnt: counter-screen: parental CHO-K1 HTRF response; shares compounds with OX1R antag-1; parental CHO-K1 cells, HTRF counterscreen; inhibition, % at 6.6 µM; 1,800 tested, 48% active; AID 493232; in the data active means inhibition above about 17%;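 further: 0% = agonist challenge with vehicle and 100% = vehicle alone without agonist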
# * hit, by the source's call; . = no result given; + = active, no number; ! = not active in a repeat. A selection: hits, their analogues and other compounds. The true share with any hit is near 2.7%.
SMILES,V1R ag counter,OXTR ag,CHO parental Ca,OX1R antag-1,OXTR potentiate,OX1R antag-2,OX1R HTRF confirm,CHO-K1 HTRF cnt
C[C@]12CCC3C(CC[C@H]4C[C@@H](O)CC[C@]34C)C1C[C@H](Br)[C@@H]2O (stereo partly drawn),5,2,-2,8,-3,5,.,.
C[C@]12CCC3=C4CCC(=O)C=C4CC[C@H]3C1CC[C@@H]2O (stereo partly drawn),2,2,-11,10,-9,-1,.,.
OCC[n+]1c2ccccc2nc2ccc(N3CCOCC3)cc21,0,0,0,113*,-1,-3,40,76*
Cc1cc(OCC(=O)N2C[C@H]3C[C@@H](C2)c2cccc(=O)n2C3)c2c(C)cc(=O)oc2c1,1,1,-8,5,-3,-10,.,.
C[n+]1ccc(-c2ccccc2)c2ccccc21,0,-1,-1,96*,-5,4,76*,84*
O=[N+]([O-])c1cc(O)c(O)c([N+](=O)[O-])c1,1,0,-7,16,1,-2,.,.
O=c1c2ccccc2nc(Cc2cccc([N+](=O)[O-])c2)n1-c1ccc(O)cc1,1,1,-17,10,-2,-13,.,.
Cc1ccccc1N1C(=O)NC(=O)/C(=C/c2ccc(N3CCOCC3)o2)C1=O,6,7,6,48*,-12,1,.,.
Nc1ccc2ccc3cccc[n+]3c2c1,92*,38*,37*,36,-16,12,.,.
CCOC(=O)c1cc2c(cn1)[nH]c1ccccc12,1,0,-4,64*,-8,8,.,.
COc1ccc(N=Nc2c(O)[nH]c(=S)[nH]c2=O)cc1,2,0,-8,+,-13,2,63*,100*
C[N+]1=C(/C=C/Nc2ccccc2)C(C)(C)c2ccccc21,0,2,44,6,-1,22,.,.
CN1CC=C2C(C#N)=C(N)C(C#N)(C#N)C(c3ccncc3)C2C1 (stereo not drawn),3,2,1,102*,-3,-2,18,24*
Ic1ccccc1CN[C@@H]1C2CCN(CC2)[C@@H]1C(c1ccccc1)c1ccccc1,6,12,16,0,-9,-2,.,.
NS(=O)(=O)c1ccc(N=Nc2c(O)[nH]c(=S)[nH]c2=O)cc1,1,0,-3,77*,-3,1,67*,79*
CCn1nc(-c2ccccc2)nc2c(=O)n(C)c(=O)nc1-2,1,0,-7,+,-7,-14,102*,95*
CCOc1ccc(N2C(=O)NC(=O)/C(=C\c3ccc(N4CCCCC4)o3)C2=O)cc1,7,6,4,32,-2,-2,.,.
CC(C)COC(=O)c1ccccc1C(=O)OCC(C)C,-1,-2,-14,7,-6,-8,.,.
CN1CCN(c2ccc([N+](=O)[O-])c3cccnc23)CC1,0,0,-16,128*,-13,-21,43,64*
COC(=O)C1=C(c2ccccc2OCc2ccccc2)C[C@@H]2CC[C@H]1N2C(=O)NCc1cccc(F)c1,2,0,-28,41*,-2,35,.,.
O=[N+]([O-])c1ccc(NC2CCCC2)c2ccncc12,5,1,22,31,-9,-2,.,.
C[C@]12CCC3C(CC[C@H]4C[C@H](O)CC[C@]34C)C1C[C@@H](CCCCl)[C@@H]2O (stereo partly drawn),2,2,-19,5,-8,-1,.,.
Oc1ccccc1-[n+]1c(-c2ccccc2)cc(-c2ccccc2)cc1-c1ccccc1,2,6,-8,9,-1,-23,.,.
O=c1c2ccccc2nc(-c2ccccc2)n1-c1ccccc1,-1,-3,-11,10,-4,-12,.,.
O=c1[nH]c(=S)[nH]c(O)c1N=Nc1ccc2c(c1)OCCO2,2,1,-3,146*,0,-9,62*,66*
O=C1C(=O)c2cccc3cccc1c23,-1,-1,-7,101*,3,-2,31,42*
C[CH2][Hg][S]c1ccccc1C(=O)O,7,4,73*,3,12*,89*,.,.

# Compound activity from PubChem BioAssay.
